For twelve molecules, IC50, survival and MST results are on record in ChEMBL document CHEMBL1125595 (1991).

In experiment [1] the test system is Vero. The experiment is described as follows: Anticellular activity was determined by cell proliferation assay in vero cells. The following applies: Chlorocebus sabaeus, read-out: ID50 (the source's name).
Experiment [2] has as its system Vero. In words: Antiviral activity determined by plaque reduction assay of HSV-2 (G) in vero cells. The following applies: Chlorocebus sabaeus, read-out: ID50 (the source's name). It counts as functional. An outline of the steps: (§1)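 Plaque reduction assay: HSV strains in Vero cells and HCMV in MRC-5 cells. ID50 is the dose giving a 50% fall in plaque numbers relative to untreated controls.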
(In general: In a plaque reduction assay, fewer plaques than in the control indicate reduced infectivity or spread.)

For a further experiment, the system named is MRC5. The experiment is described as follows: Antiviral activity determined by plaque reduction assay of HCMV (AD-169) in MRC-5 cells. It counts as functional. The conditions noted are these: Homo sapiens, read-out: ID50 (the source's name). An outline of the steps: as §1
The test system of experiment [3] is Vero. The experiment is described as follows: Antiviral activity determined by plaque reduction assay of HSV-1 (BWS) in vero cells. It counts as functional. The conditions noted are these: Chlorocebus sabaeus, read-out: ID50 (the source's name). An outline of the steps: as §1
Experiment [4] concerns Mus musculus. In words: Antiviral activity in terms of percentage survival at a dose of 300 mg/kg after intraperitoneal inoculation of HSV-1(BWS) in mice (6/7). It counts as functional. The conditions noted are these: ip. An outline of the steps:
(§2)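 Female Swiss-Webster mice of about 20 g were infected intraperitoneally with 5 × 10^4 PFU HSV-1 (BWS). Compound was given intraperitoneally twice daily for 5 consecutive days, starting 3 h postinfection. A saline placebo group served as control. Deaths were recorded for 21 days, and survivors and mean survival time in days were taken at the day-21 endpoint.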

Experiment [5] has as its system Mus musculus. In words: Compound tested for its effect on mean survival time in mice against HSV-1(BWS) at a dose of 300 mg/kg. It counts as functional. An outline of the steps: as §2
In experiment [6] the test system is Mus musculus. In words: Antiviral activity in terms of percentage survival at a dose of 100 mg/kg after intraperitoneal inoculation of HSV-1(BWS) in mice (7/10). It counts as functional. The following applies: ip. Summed up:
as §2

Experiment [7] deals with Mus musculus. The experiment is described as follows: Antiviral activity in terms of percentage survival at a dose of 300 mg/kg after intraperitoneal inoculation of HSV-1(BWS) in mice (10/10). It counts as functional. The following applies: ip. An outline of the steps: as §2
Experiment [8] concerns Mus musculus. The experiment is described as follows: Antiviral activity in terms of percentage survival at a dose of 100 mg/kg after intraperitoneal inoculation of HSV-1(BWS) in mice (9/10). The conditions noted are these: ip. It counts as functional. Summed up:
as §2

Experiment [9] has as its system Mus musculus. In words: Compound tested for its effect on mean survival time in mice against HSV-1(BWS) at a dose of 100 mg/kg. It counts as functional. Summed up:
as §2

In brackets after ≈: the same amount, converted by molar mass. Where only a bound is given, the exact number is not on record here.

Consider `N.Nc1nc(O)c2ncn(CC(CO)CCP(=O)(O)O)c2n1` (configuration not stated), for which the IC50 in the experiment on Vero [1], in the experiment on Vero [2] and with MRC5 was above 100 µg/mL throughout.

With `Nc1nc2c(ncn2CCOCP(=O)(O)O)c(=O)[nH]1` [GS-438], the IC50 is 5 µg/mL (≈ 17.3 µM) in the experiment on Vero [1], 0.08 µg/mL (≈ 0.277 µM) in the experiment on Vero [3], 0.69 µg/mL (≈ 2.39 µM) with Vero [2] and 0.04 µg/mL (≈ 0.138 µM) in the experiment on MRC5.

Turning to `Cc1cn(COCOCP(=O)([O-])[O-])c(=O)[nH]c1=O.[Na+].[Na+]`, the IC50 in the experiment on Vero [1], in the experiment on Vero [3], in the experiment on Vero [2] and in the experiment on MRC5 was above 100 µg/mL in each case.

`Nc1ccn(COCOCP(=O)([O-])[O-])c(=O)n1.[Na+].[Na+]`: the IC50 in the experiment on Vero [1], in the experiment with Vero [3], with Vero [2] and in the experiment with MRC5 was above 100 µg/mL in each case.

Consider `Nc1ncnc2c1ncn2COCOCP(=O)([O-])[O-].[Na+].[Na+]`, for which the IC50 with Vero [1], in the experiment on Vero [3], with Vero [2] and with MRC5 was above 100 µg/mL in each case.

Turning to `COC(CO)OCn1cnc2c(O)nc(N)nc21` (configuration not stated), the IC50 in the experiment on Vero [1], in the experiment with Vero [3], in the experiment on Vero [2] and in the experiment with MRC5 was above 100 µg/mL each time.

For the molecule `N.Nc1ccn(CC(CO)CCP(=O)(O)O)c(=O)n1` (configuration not stated), the IC50 with Vero [1], in the experiment with Vero [2] and with MRC5 was above 100 µg/mL in each case.

For the molecule `Nc1nc(O)c2ncn(COC(CO)OCP(=O)([O-])[O-])c2n1.[Na+].[Na+]` (configuration not stated), the IC50 in the experiment with Vero [1] is above 100 µg/mL; in the experiment with Vero [3] it was 3.3 µg/mL; with Vero [2], 8.2 µg/mL; in the experiment on MRC5 it was 0.9 µg/mL.

`Nc1nc2c(ncn2COCCO)c(=O)[nH]1` [ACYCLOVIR]: in the experiment with Mus musculus [4], the survival at 300 mg/kg was found to be 86%. In the experiment on Mus musculus [5], the MST turned out to be 20 days. In the experiment on Mus musculus [6], the survival at 100 mg/kg worked out at 70%. Moreover, the IC50 in the experiment with Vero [1] was above 100 µg/mL; in the experiment with Vero [3] it was 0.5 µg/mL (≈ 2.22 µM); with Vero [2], 2.4 µg/mL (≈ 10.7 µM); in the experiment on MRC5, 38.4 µg/mL (≈ 171 µM).

As for `N.Nc1ncnc2c1ncn2CC(CO)CCP(=O)(O)O` (configuration not stated), the IC50 in the experiment on Vero [1], with Vero [2] and with MRC5 was above 100 µg/mL each time.

In the case of `CC(OCn1cnc2c(O)nc(N)nc21)OCP(=O)(O)O` (configuration not stated), the IC50 in the experiment with Vero [1], in the experiment on Vero [3], with Vero [2] and in the experiment on MRC5 was above 100 µg/mL throughout.

Take `Nc1nc(O)c2ncn(COCOCP(=O)([O-])[O-])c2n1.[Na+].[Na+]`: the survival at 300 mg/kg with Mus musculus [7] came out at 100%. For the same molecule, the values for the MST with Mus musculus [5] and in the experiment with Mus musculus [9] were 21 days and 20.4 days, respectively. Further, the IC50 was above 100 µg/mL in the experiment with Vero [1], 2.6 µg/mL in the experiment with Vero [3], 11 µg/mL with Vero [2] and 5 µg/mL in the experiment with MRC5. Moreover, the survival at 100 mg/kg in the experiment on Mus musculus [8] amounted to 90%.
